Bioassay records (PubChem)
A selection: hits, their analogues and other compounds. The true share with any hit is near 2.4%.
LGR2 antag = Drosophila LGR2 receptor signaling inhibition; HEK293 LGR2, CRE-luciferase, bursicon-stimulated, 4 h; inhibition, % at 9.99 µM; 380,000 tested, 0.35% active; AID 720647;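 active = drop in luminescence signal, shown as inhibition above about 50% in the replicate tests, limit read from the data, passing the limit was not always enough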;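 also: agonist challenge used bursicon conditioned medium at about half maximal strength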
Ecoli rRNA inh = selective bacterial rRNA inhibition in E. coli; E. coli WT GFP vs humanized-ribosome RFP mutants, fluorescence, 24 h; active compounds read low; DMSO median 0, no signal -100; GFP signal change (wild-type ribosome), % (concentration not given with the values); 350,000 tested, 1.6% active;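 active = significant combined selectivity score with lowered wild-type GFP, culture density cut under 30%, mutant RFP and density less affected; inactive = any of these conditions unmet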
E-selectin induc = E-selectin induction on HUVECs. activation, % at 7.58 µM. AID 686992. 260,000 tested, 0.37% active. HUVEC E-selectin immunofluorescence imaging; normalized: neutral wells 0, TNF-alpha wells 100;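 active = mean E-selectin-positive cell signal at least 10% of the positive control, reached in at least 60% of replicates, without over 20% cell loss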
Target sequence (P16581 whole entry, looked up): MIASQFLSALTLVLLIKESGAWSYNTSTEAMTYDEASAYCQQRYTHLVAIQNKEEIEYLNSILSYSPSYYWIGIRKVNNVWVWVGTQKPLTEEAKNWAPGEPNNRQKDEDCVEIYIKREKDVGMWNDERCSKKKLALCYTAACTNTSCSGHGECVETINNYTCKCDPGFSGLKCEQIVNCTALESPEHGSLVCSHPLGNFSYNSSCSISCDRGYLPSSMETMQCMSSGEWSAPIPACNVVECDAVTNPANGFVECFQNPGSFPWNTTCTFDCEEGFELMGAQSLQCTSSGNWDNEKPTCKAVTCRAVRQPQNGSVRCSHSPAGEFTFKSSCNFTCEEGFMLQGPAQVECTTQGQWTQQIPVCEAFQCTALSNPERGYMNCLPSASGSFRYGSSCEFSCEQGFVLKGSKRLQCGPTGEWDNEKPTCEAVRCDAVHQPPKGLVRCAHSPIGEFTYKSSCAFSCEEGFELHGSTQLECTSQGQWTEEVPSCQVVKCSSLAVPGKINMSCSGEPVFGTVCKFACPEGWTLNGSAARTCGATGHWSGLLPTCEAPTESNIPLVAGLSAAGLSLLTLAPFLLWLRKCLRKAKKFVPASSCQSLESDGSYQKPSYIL
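Read-out basis: % PE-positive cells; Test system: HUVEC primary endothelial cells; Technique: immunofluorescence imaging; Dosing: single-point compound dose.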
EWS-Fli inh = inhibitors of EWS/Fli oncoprotein transcriptional activity; A673 NR0B1-luciferase reporter, viability-normalised; inhibition, % at 12.6 µM; 350,000 tested, 0.67% active; AID 651661;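 active = mean inhibition of at least 50% after viability correction, with every replicate also passing that limit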;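 also: firefly luciferase signal divided by Alamar Blue viability fluorescence both relative to DMSO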
A number is an active result; 0 = inactive; ? = inconclusive; - = no result shown; ! = repeats disagree.

SMILES	LGR2 antag	Ecoli rRNA inh	E-selectin induc	EWS-Fli inh
CCCCCCCSc1nnc(-c2ccccc2N)c(=O)[nH]1	0	0	-	55.9
CC(=O)N1C2CN(CC(F)(F)F)CC1C2c1ccc(Br)cc1 (stereo not given)	-	0	-	-
COc1cccc(NC(=O)c2ccccc2Oc2ccccc2)c1	0	0	-	0
C[C@@H]1CN([C@H](C)CO)C(=O)c2cc(NC(=O)Nc3ccc(C(F)(F)F)cc3)ccc2O[C@@H]1CN(C)S(=O)(=O)c1ccccc1	0	0	0	0
O=C(NN1CCOCC1)c1ccc(Cl)cc1[N+](=O)[O-]	0	0	45	0
Cc1noc(C)c1S(=O)(=O)Nc1ccc2c(c1)C(=O)N([C@@H](C)CO)C[C@@H](C)[C@@H](CN(C)S(=O)(=O)c1ccc(Cl)cc1)O2	0	0	0	0
C[C@H](CO)N1C[C@H](C)[C@@H](CN(C)C(=O)Cc2ccncc2)Oc2cc(C#CC3CC3)ccc2S1(=O)=O	0	0	0	0
C/C(=N\NC(=O)c1cc(-c2ccc(Cl)s2)[nH]n1)c1ccncc1	0	-21	0	0
O=[N+]([O-])c1ccc(Sc2ccccn2)nc1	-	-	-	0
O=C(Nc1nc2ccc(F)cc2s1)c1ccccn1	90	0	-	84
COc1ccccc1-c1c(C(F)(F)F)oc2cc(OS(C)(=O)=O)ccc2c1=O	0	-26	-	0
O=C(CCc1c[nH]c2ccccc12)N1CCN(c2ccc(O)cc2)CC1	0	-29	0	0
CC1CCC(C(C)C)C(OC(=O)Cn2c(-c3ccc(Br)cc3)[n+](C)c3ccccc32)C1 (stereo not given)	78	0	0	0
CCN(CC)S(=O)(=O)c1ccc(NC(=O)C2CCCN(C(=O)c3ccc(Cl)cc3)C2)cc1 (stereo not given)	0	-22.7	-	0
COCCNC(=S)N1CCN(c2nc3ccccc3s2)CC1	0	-26	-	0
COc1ccc(S(=O)(=O)N(CC(=O)NC2CC3CCC2C3)c2ccccc2OC)cc1 (stereo not given)	0	0	-	0
C[C@H](CO)N1C[C@H](C)[C@@H](CN(C)Cc2ccc(-c3ccccc3)cc2)Oc2ccc(NC(=O)Nc3ccc4c(c3)OCO4)cc2C1=O	0	0	0	0
COc1ccc(CC(=O)Nc2nccs2)cc1OC	0	-	0	-
Cc1cccc(/C=C2/Sc3ccc(C(=O)NCCCN4CCOCC4)cc3NC2=O)c1	0	0	-	0
Cc1cc(C(=O)COC(=O)C2=NNC(=O)CC2)c(C)n1-c1ccccc1	0	0	-	0
CCN1/C(=C\c2ccc3cc(C)ccc3[n+]2CC)Sc2cc(C)c(C)cc21	0	0	-	56.6
Cc1cc(C(=O)COC(=O)c2ccc(O)cc2)c(C)n1-c1ccccc1F	0	-29.2	-	0
Cc1noc(C)c1S(=O)(=O)N(C)C[C@@H]1Oc2c(NC(=O)c3ccc(-c4nccs4)cc3)cccc2C(=O)N([C@@H](C)CO)C[C@H]1C	0	0	0	0
O=C(/C=C/c1ccco1)Nc1sc2c(c1C(=O)O)CCC2	0	-24	-	0
COc1ccc(NC(=O)Nc2ccc3c(c2)C(=O)N([C@H](C)CO)C[C@@H](C)[C@H](CN(C)S(=O)(=O)c2cccs2)OCCCC[C@H](C)O3)cc1	0	0	0	0
SMILES	LGR2 antag	Ecoli rRNA inh	E-selectin induc	EWS-Fli inh
CCOc1ccc(N/C(N)=N/c2nc(CSc3nnc(C)s3)cc(=O)[nH]2)cc1	0	0	-	67
O=C1NC(=Nc2ccc(O)cc2)S/C1=C\C=C\c1ccco1	0	-24	0	0
Cc1cccc(C(=O)Oc2c(Br)cc(Br)cc2/C=N/NC(=O)c2ccncc2)c1	0	0	-	0
CC(C)NC(=O)Nc1ccc2c(c1)C(=O)N([C@H](C)CO)C[C@H](C)[C@@H](CN(C)Cc1ccc(C(F)(F)F)cc1)O2	0	0	0	0
O=C(CSCc1ccc([N+](=O)[O-])cc1)NC1CC1	0	0	-	83
COc1ccc(NC(=O)N(C)C[C@@H]2Oc3ncc(C#C[C@H](C)O)cc3C(=O)N([C@H](C)CO)C[C@H]2C)cc1	0	0	0	0
CCCc1nc(SCC(=O)N2CCc3ccccc3C2)c2ccccc2n1	0	-26.6	-	0
COC(=O)c1ccccc1NC(=O)c1nc(S(=O)(=O)Cc2ccccc2)ncc1Cl	0	0	0	63
CC[C@]1(C(=O)OC)[C@H]2C(=O)N(Cc3ccccc3)C(=O)[C@H]2[C@H]2CN=C(SCc3ccc(C)cc3)N21	0	0	-	0
Cc1ccc(NC(=S)c2nc3ccccc3[nH]2)c(C)c1	0	-	-	-
CCOc1ccc(-n2c(=S)sc3c(=O)[nH]c(SCC(=O)C(C)(C)C)nc32)cc1	0	-28.9	-	0
O=C(CSc1nc2scc(-c3ccccc3)c2c(=O)[nH]1)NC1CCCCC1	0	0	0	0
O=C(CSc1nc2scc(-c3ccccc3)c2c(=O)[nH]1)N1CCCCC1	0	-35.3	0	0
CO[C@@H]1CN(C)C(=O)c2ccc(NS(C)(=O)=O)cc2OC[C@@H](C)NC[C@H]1C	0	0	0	0
CN(C)CCCNC(=O)C[C@@H]1C=C[C@@H](NC(=O)Cc2cccnc2)[C@@H](CO)O1	0	0	0	-
Cc1ccc(C2(C)NC(=O)N(CCOc3ccccc3)C2=O)cc1 (stereo not given)	0	-33.1	-	-
O=C1CCC/C(=N\NC(=O)c2ccc(CSc3cccc4cccnc34)cc2)C1	0	-20.6	-	0
COc1ccc(S(=O)(=O)Cc2ccc(C(=O)N3CCN(c4cc(C)ccc4C)CC3)o2)cc1	0	0	0	0
O=C(O)c1ccc(OCC(O)Cn2c3ccccc3c3ccccc32)cc1 (stereo not given)	0	-46.0	-	0
C[C@H]1CN([C@@H](C)CO)C(=O)c2cc(NC(=O)Cn3cnnn3)ccc2O[C@@H]1CN(C)S(=O)(=O)c1ccccc1	0	0	0	0
Cc1ccccc1-n1cc(-c2ccc(Br)cc2)nc1SCC(N)=O	0	-41	0	0
C[C@@H]1CN([C@@H](C)CO)C(=O)c2cc(NC(=O)Nc3ccc(C(F)(F)F)cc3)ccc2O[C@H]1CN(C)S(=O)(=O)c1ccccc1	0	0	79	0
Cc1cc(NC(=O)c2ccccc2Cl)ccc1NC(=O)c1ccccc1Cl	0	0	-	0
COc1cc(C2c3cc4c(cc3C3OC(=O)C2C3CO)OCO4)cc(OC)c1OC (stereo not given)	0	0	0	0
COc1cc2nc(Nc3ccc(F)cc3)nc(N)c2cc1OC	0	-16	0	0
SMILES	LGR2 antag	Ecoli rRNA inh	E-selectin induc	EWS-Fli inh
COc1ccc(CN(C)C[C@H]2OCCCC[C@H](C)Oc3ccc(NC(=O)Nc4ccc(F)cc4)cc3C(=O)N([C@H](C)CO)C[C@@H]2C)cc1	0	0	0	0
C[C@@H]1CN([C@H](C)CO)C(=O)c2cc(NC(=O)Cc3cn(C)c4ccccc34)ccc2O[C@@H]1CN(C)Cc1ccc(-c2ccccc2)cc1	0	0	0	0
Cc1onc(-c2c(Cl)cccc2Cl)c1C(=O)N1CCN(Cc2ccccc2)CC1	0	0	-	0
C[C@@H]1CN([C@@H](C)CO)C(=O)c2cc(NS(C)(=O)=O)ccc2O[C@H]1CN(C)S(=O)(=O)c1cccs1	0	0	0	0
Cc1nc2ncccn2c1-c1csc(Nc2ccccc2)n1	-	0	-	0
CCCNC(=O)[C@H]1[C@H](CO)[C@H]2Cn3c(ccc(-c4ccccc4F)c3=O)[C@@H]1N2S(C)(=O)=O	0	0	0	0
Cc1noc(C)c1NC(=O)N(C)C[C@@H]1Oc2c(NC(=O)c3ccncc3)cccc2C(=O)N([C@H](C)CO)C[C@H]1C	0	0	?	0
CCC(C)(C)n1nnnc1C(c1cccnc1)N1CCC(Cc2ccccc2)CC1 (stereo not given)	0	-33	0	0
